{"data": "Experimental data of several laboratories", "note": "Each line is one published result; the experiments were not run side by side."}
{"Compound": "O=C(Nc1cccc([N+](=O)[O-])c1)Nc1cccc(C(F)(F)F)c1", "cell line": "LAD2", "assay": "degranulation", "quantity": "IC50", "result": "0.28 µM"}
{"Compound": "O=C(C=Cc1ccccc1)Nc1ccc(Oc2nnc(-c3ccc(Cl)cc3)c3ccccc23)cc1", "cell line": "HepG2", "assay": "cell growth or viability, MTT", "setting": "10 µM", "quantity": "cell death", "result": "97.4%"}
{"Compound": "CNc1ncc2c(/C=C/C(=O)N3CCC(OC)CC3)nn(CC3CCCO3)c2n1 (centres unmarked)", "cell line": "OE33", "assay": "cell growth or viability, resazurin", "setting": "5 days", "quantity": "EC50", "result": "> 30 µM"}
{"Compound": "CC(C)(C)c1cnc(CSc2cnc(NC(=O)C3CCN(CCCCCCCCSc4cccc5c4C(=O)N(C4CCC(=O)NC4=O)C5=O)CC3)s2)o1 (centres unmarked)", "cell line": "HH", "assay": "cell growth or viability, CCK-8", "setting": "0.2 µM", "quantity": "viability", "result": "10.7%"}
{"Compound": "CC(=NNC(=S)Nc1ccccc1)c1ccc(Nc2nnc(-c3ccc(Cl)cc3)c3ccccc23)cc1", "cell line": "HepG2", "assay": "cell growth or viability, MTT", "setting": "0.312 µM", "quantity": "cell death", "result": "0.861%"}
{"Compound": "CC(C)(C)c1cnc(CSc2cnc(NC(=O)C3CCN(CCCCCCCSc4cccc5c4C(=O)N(C4CCC(=O)NC4=O)C5=O)CC3)s2)o1 (centres unmarked)", "cell line": "HH", "assay": "cell growth or viability, CCK-8", "setting": "0.15 µM", "quantity": "viability", "result": "76.7%"}
{"Compound": "CN(C)C1CCN(C(=O)/C=C/c2nn(CC3CCCC3)c3ncnc(N)c23)CC1", "cell line": "OE33", "assay": "cell growth or viability, resazurin", "setting": "5 days", "quantity": "EC50", "result": "> 30 µM"}
{"Compound": "O=C(Nc1ccc(Oc2nnc(-c3ccc(Cl)cc3)c3ccccc23)cc1)c1ccccc1", "cell line": "HepG2", "assay": "cell growth or viability, MTT", "setting": "0.156 µM", "quantity": "cell death", "result": "45.6%"}
{"Compound": "CC(=O)c1nn(-c2ccc(C)cc2)/c(=N/N=C(\\C)c2ccc(NC(=O)c3ccccc3)cc2)s1", "cell line": "HepG2", "assay": "cell growth or viability, MTT", "setting": "0.625 µM", "quantity": "viability", "result": "5.4%"}
{"Compound": "O=C(Nc1ccc(Oc2nnc(-c3ccc(Cl)cc3)c3ccccc23)cc1)c1cccc([N+](=O)[O-])c1", "cell line": "HepG2", "assay": "cell growth or viability, MTT", "setting": "2.5 µM", "quantity": "cell death", "result": "96.4%"}
{"Compound": "CNc1ncc2c(/C=C/C(=O)N3CCC(O)CC3)nn(CC3CCCC3)c2n1", "cell line": "OE33", "assay": "cell growth or viability, resazurin", "setting": "5 days", "quantity": "EC50", "result": "> 30 µM"}
{"Compound": "CCOC(=O)c1nn(-c2cccc(Cl)c2)/c(=N/N=C(\\C)c2ccc(NC(=O)c3ccccc3)cc2)s1", "cell line": "HepG2", "assay": "cell growth or viability, MTT", "setting": "1.25 µM", "quantity": "viability", "result": "2.72%"}
{"Compound": "C=CC(=O)NC1CCN(c2ncc3ncnc(Nc4ccc(Oc5ccc6c(c5)ncn6C)c(C)c4)c3n2)CC1", "cell line": "SW 1116", "assay": "cell growth or viability", "quantity": "EC50", "result": "0.0152 µM"}
{"Compound": "CC(=NNC(=O)c1ccccc1Br)c1ccc(Nc2nnc(-c3ccc(Cl)cc3)c3ccccc23)cc1", "cell line": "HepG2", "assay": "cell growth or viability, MTT", "setting": "2.5 µM", "quantity": "cell death", "result": "95.8%"}
{"Compound": "CNc1ncc2c(/C=C/C(=O)N3CCC(COC)CC3)nn(Cc3cccc(C)c3)c2n1", "cell line": "OE33", "assay": "cell growth or viability, resazurin", "setting": "5 days", "quantity": "EC50", "result": "> 30 µM"}
{"Compound": "CC(C)(C)c1cnc(CSc2cnc(NC(=O)C3CCN(CCCCCCCCSc4cccc5c4CN(C4CCC(=O)NC4=O)C5=O)CC3)s2)o1 (centres unmarked)", "cell line": "HH", "assay": "cell growth or viability, CCK-8", "setting": "0.2 µM", "quantity": "viability", "result": "0%"}
{"Compound": "CNc1ncc2c(/C=C/C(=O)N3CCC(OC)CC3)nn(Cc3ccc(OC)cc3)c2n1", "cell line": "OE33", "assay": "cell growth or viability, resazurin", "setting": "5 days", "quantity": "EC50", "result": "1.63 µM"}
{"Compound": "CC(C)(C)c1cnc(CSc2cnc(NC(=O)C3CCN(C(=O)CCCSc4cccc5c4C(=O)N(C4CCC(=O)NC4=O)C5=O)CC3)s2)o1 (centres unmarked)", "cell line": "HH", "assay": "cell growth or viability, CCK-8", "setting": "0.5 µM", "quantity": "viability", "result": "17.8%"}
{"Compound": "CC(=O)Nc1ccc(Oc2nnc(-c3ccc(Cl)cc3)c3ccccc23)cc1", "cell line": "HepG2", "assay": "cell growth or viability, MTT", "setting": "1.25 µM", "quantity": "cell death", "result": "92.9%"}
{"Compound": "CNc1ncc2c(/C=C/C(=O)N3CCC(OC)CC3)nn(Cc3ccccc3C(F)(F)F)c2n1", "cell line": "OE33", "assay": "cell growth or viability, resazurin", "setting": "5 days", "quantity": "EC50", "result": "11.4 µM"}
